Laboratory results: ChEMBL document CHEMBL3797089, “Morusin Induces TRAIL Sensitization by Regulating EGFR and DR5 in Human Glioblastoma Cells” (J Nat Prod, 2016)
pIC50: −log10 of the molar value. Active and inactive are the calls of the source. The rule behind the calls is not given here.

How the values were obtained:
[1] = Cytotoxicity against human U87MG cells assessed as reduction in cell viability after 24 hrs by MTT assay; format: functional, cell-based, U-87MG ATCC; settings: U-87 MG
Outline: (§1)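 Seeded 3–5 × 10^3 cells/well, treated the next day with a range of morusin (DMSO stock) for 24 h, 37 °C, 5% CO2. Then fresh medium with 1 mg/mL MTT for 2 h at 37 °C, lysis buffer overnight at 37 °C, OD 570 nm. Mean ± SD from at least three independent experiments in triplicate.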

[2] = Cytotoxicity against human U138MG cells assessed as reduction in cell viability after 24 hrs by MTT assay; format: functional, cell-based; settings: U138-MG; outline: as §1
[3] = Cytotoxicity against human U251MG cells assessed as reduction in cell viability after 24 hrs by MTT assay; format: functional, cell-based; settings: U-251, 24 h; outline: as §1
[4] = test system: U-87 MG; assay: Induction of apoptosis in human U87MG cells assessed as increase in cleaved caspase 3 levels at 2.5 uM after 24 hrs by Western blot analysis in presence of TRAIL; format: functional, cell-based; settings: U-87MG ATCC
Outline: (§2)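 U87MG and T98G given TRAIL 25 ng/mL plus morusin 2.5 μM together for 24 h; single-agent arms used TRAIL 50 ng/mL or morusin 5 μM. Lysates immunoblotted for cleaved caspase 3, 8, 9 and cleaved PARP, with β-actin as internal control.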

[5] = test system: U-87 MG; assay: Induction of apoptosis in human U87MG cells assessed as increase in cleaved caspase 9 levels at 2.5 uM after 24 hrs by Western blot analysis in presence of TRAIL; format: functional, cell-based; settings: U-87MG ATCC; outline: as §2
[6] = test system: U-87 MG; assay: Induction of DR5 expression in human U87MG cells after 24 hrs by Western blot analysis; format: functional, cell-based; settings: U-87MG ATCC
Outline: (§3)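 Cells exposed to a range of morusin concentrations for 24 h. Cell extracts immunoblotted for DR4, DR5, DcR1 and DcR2, with β-actin as internal control and HRP-conjugated secondary antibodies (1:5000).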

[7] = test system: U373 MG; assay: Induction of DR5 expression in human U373MG cells after 24 hrs by Western blot analysis; format: functional, cell-based; settings: U-373MG ATCC; outline: as §3
[8] = test system: U-251; assay: Induction of DR5 expression in human U251MG cells after 24 hrs by Western blot analysis; format: functional, cell-based; outline: as §3
[9] = test system: LN-18; assay: Induction of DR5 expression in human LN18 cells after 24 hrs by Western blot analysis; format: functional, cell-based; outline: as §3
[10] = test system: U373 MG; assay: Induction of DR5 expression in human U373MG cells at 25 uM after 24 hrs by FITC-conjugated flow cytometric analysis; format: functional, cell-based; settings: U-373MG ATCC
Outline: (§4)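 Cells given 25 μM morusin for 24 h, then stained on ice for 30 min with 0.5 μg/mL FITC-conjugated anti-DR4, anti-DR5 or isotype IgG in FACS buffer. Surface expression read by flow cytometry.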

[11] = test system: U373 MG; assay: Induction of DR4 expression in human U373MG cells at 25 uM after 24 hrs by FITC-conjugated flow cytometric analysis; format: functional, cell-based; settings: U-373MG ATCC; outline: as §4
[12] = test system: U-87 MG; assay: Induction of DR5 mRNA expression in human U87MG cells at 25 uM after 24 hrs by RT-qPCR analysis; format: functional, cell-based; settings: U-87MG ATCC
Outline: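 U87MG held at 25 μM morusin for the times indicated. Total RNA extracted; 1 μg reverse transcribed; DR5 mRNA measured by RT-qPCR against GAPDH. Mean ± SD.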

[13] = Cytotoxicity against human U87MG cells assessed as cell death after 24 hrs by MTT assay in presence of TRAIL; format: functional, U-87MG ATCC
Outline: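 U87MG cells (MEM, 10% FBS) were seeded at (3−5) × 10^3 cells/well and treated 1 day later with TRAIL at 100 ng/mL plus graded test compound for 24 h. Fresh medium with 1 mg/mL MTT was added for 2 h at 37 °C, then lysis buffer overnight at 37 °C, and OD was read at 570 nm. Data are mean ± SD from ≥3 independent experiments in triplicate.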

[14] = Cytotoxicity against human U87MG cells transfected DR5 siRNA assessed as cell death after 24 hrs by MTT assay in presence of TRAIL; format: functional, U-87MG ATCC
Outline: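 U87MG cells were transiently transfected with scrambled control or DR5 siRNA by lipofection. At 48 h after transfection they were cotreated with TRAIL at 50 ng/mL and test compound at 20 μM for 24 h. Viability was read by MTT: 1 mg/mL for 2 h at 37 °C, lysis overnight, OD at 570 nm. Data are mean ± SD from ≥3 independent experiments.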

[15] = Reduction of XIAP expression in human U373MG cells after 24 hrs by Western blot analysis; format: functional, cell-based; settings: U-373MG ATCC
Outline: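 U87MG (MEM) and U373MG (RPMI) cells were given graded morusin concentrations for 24 h. Whole-cell extracts were immunoblotted for anti-apoptotic proteins, with β-actin as loading control.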

[16] = test system: U-87 MG; assay: Effect on cIAP1 expression in human U87MG cells at 12 to 25 uM after 24 hrs by Western blot analysis; format: functional, cell-based; settings: U-87MG ATCC
Outline: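 U87MG and U373MG exposed to a range of morusin concentrations for 24 h. Whole-cell extracts immunoblotted for cIAP1, with β-actin as internal control.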

[17] = Reduction of survivin mRNA expression in human U87MG cells at 25 uM by RT-qPCR analysis; format: functional, cell-based; settings: U-87MG ATCC, TDE = time-dependent effect
Outline: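 U87MG cells were exposed to 25 μM morusin over a time course. Total RNA (1 μg) was reverse transcribed, and XIAP and survivin transcripts were measured by RT-qPCR against GAPDH. Results are mean ± SD from at least three independent experiments.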

[18] = Reduction of PDGFR expression in human U373MG cells at 25 uM after 24 hrs by Western blot analysis; format: functional, cell-based; settings: U-373MG ATCC
Outline: (§5)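 LN18, U87MG, T98G, U251MG and U373MG glioblastoma cells were exposed to morusin for 24 h. Cells were maintained in DMEM, MEM or RPMI with 10% FBS at 37 °C and 5% CO2. Whole-cell lysates were Western blotted for receptor proteins, with β-actin as internal control.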

[19] = Reduction of EGFR expression in human U373MG cells at 25 uM after 24 hrs by Western blot analysis; format: functional, cell-based; settings: U-373MG ATCC; outline: as §5
[20] = test system: T98G; assay: Reduction of EGFR expression in human T98G cells at 25 uM after 24 hrs by Western blot analysis; format: functional, cell-based; outline: as §5
[21] = Reduction of EGFR expression in human LN18 cells at 25 uM after 24 hrs by Western blot analysis; format: functional, cell-based; settings: LN-18; outline: as §5
[22] = test system: U-87 MG; assay: Effect on DcR2 expression in human U87MG cells upto 25 uM after 24 hrs by Western blot analysis; format: functional, cell-based; settings: U-87MG ATCC; outline: as §3
[23] = test system: LN-18; assay: Effect on DcR1 expression in human LN18 cells upto 25 uM after 24 hrs by Western blot analysis; format: functional, cell-based; outline: as §3
[24] = test system: LN-18; assay: Effect on DR4 expression in human LN18 cells upto 25 uM after 24 hrs by Western blot analysis; format: functional, cell-based; outline: as §3
[25] = test system: U-87 MG; assay: Induction of DR5 expression in human U87MG cells at 25 uM by Western blot analysis; format: functional, cell-based; settings: U-87MG ATCC, TDE = time-dependent effect
Outline: (§6)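 Time course: U87MG and U373MG cells held at 25 μM morusin for the times indicated. Extracts immunoblotted (cIAP1 or DR5), with β-actin as loading control.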

[26] = Reduction of survivin expression in human U87MG cells at 25 uM by Western blot analysis; format: functional, cell-based; settings: U-87MG ATCC, TDE = time-dependent effect
Outline: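 Time course: U87MG and U373MG cells were exposed to 25 μM morusin for the indicated times. Whole-cell extracts were Western blotted, with β-actin as internal control.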

[27] = test system: U373 MG; assay: Effect on cIAP1 expression in human U373MG cells at 25 uM after 3 to 18 hrs by Western blot analysis; format: functional, cell-based; settings: U-373MG ATCC; outline: as §6

CC(C)=CCc1c(-c2ccc(O)cc2O)oc2c3c(cc(O)c2c1=O)OC(C)(C)C=C3 [MORUSIN]
pIC50 [1]: 4.62 | pIC50 [2]: 4.62 | pIC50 [3]: 4.62 | Activity [4]: Active | Activity [5]: Active | Activity [6]: Dose-dependent effect | Activity [7]: Dose-dependent effect | Activity [8]: Dose-dependent effect | Activity [9]: Dose-dependent effect | Activity [10]: Active | Activity [11]: inactive | Activity [12]: Active | Activity [13]: 29% | Activity [14]: 10% | inhibition [15]: Dose-dependent effect | Activity [16]: inactive | Activity [17]: tde | Activity [18]: Active | Activity [19]: Active | Activity [20]: Active | Activity [21]: Active | Activity [22]: inactive | Activity [23]: inactive | Activity [24]: inactive | Activity [25]: tde | inhibition [26]: tde | Activity [27]: inactive
